Converted amounts (≈) assume the structure as drawn.
Assays:
[1] = test system: Enterococcus faecalis; assay: Compound was tested for its antibacterial activity against Streptococcus faecalis 58511 strain.; assay type: functional
[2] = test system: Haemophilus influenzae; assay: Compound was tested for its antibacterial activity against Haemophilus influenzae NCTC 4560 strain.; assay type: functional
[3] = test system: Enterobacter; assay: Compound was tested for its antibacterial activity against Enterobacter 250002 strain.; assay type: functional
[4] = test system: Serratia marcescens; assay: Compound was tested for its antibacterial activity against Serratia marcescens ATCC 14756 strain.; assay type: functional
[5] = test system: Staphylococcus aureus; assay: Compound was tested for its antibacterial activity against Staphylococcus aureus NCIB 8625 strain.; assay type: functional
[6] = test system: Salmonella typhimurium; assay: Compound was tested for its antibacterial activity against Salmonella Typhimurium 538003 strain.; assay type: functional, Salmonella enterica subsp. enterica serovar Typhimurium; details: Salmonella enterica
[7] = test system: Escherichia coli; assay: Compound was tested for its antibacterial activity against Escherichia coli NCIB 8879 strain.; assay type: functional
[8] = test system: Klebsiella aerogenes; assay: Compound was tested for its antibacterial activity against Klebsiella aerogenes 331001 strain.; assay type: functional
[9] = test system: Escherichia coli; assay: In vivo antibacterial activity was measured relative to alafosfalin against Escherichia coli 281007 strain after po administration.; assay type: functional
Summary of the method: (§1)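 Mouse septicaemia model infected with E. coli 281007. Compound was dosed at 1, 3 and 5 h after infection, orally (po) for line 13 and subcutaneously (sc) for line 14. Activity is the relative molar activity of the analogue versus the L-Ala-L-Ala(P) reference, with both CD50 values taken in µmol/kg.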

[10] = test system: Staphylococcus aureus; assay: Compound was tested in vitro for its antibacterial activity against Staphylococcus aureus 561037 strain.; assay type: functional
[11] = test system: Escherichia coli; assay: Compound was tested in vitro for its antibacterial activity against Escherichia coli NCIB 8879 strain.; assay type: functional
[12] = test system: Enterococcus faecalis; assay: Compound was tested in vitro for its antibacterial activity against Streptococcus faecalis FS5 strain.; assay type: functional
[13] = test system: Haemophilus influenzae; assay: Compound was tested in vitro for its antibacterial activity against Haemophilus influenzae NCTC 4560 strain.; assay type: functional
[14] = test system: Escherichia coli; assay: In vivo antibacterial activity was measured relative to alafosfalin against Escherichia coli 281007 strain after sc administration.; assay type: functional; summary of the method: as §1

Row | SMILES | MIC [1] | MIC [2] | MIC [3] | MIC [4] | MIC [5] | MIC [6] | MIC [7] | MIC [8] | CD50 [9] | MIC [10] | MIC [11] | MIC [12] | MIC [13] | CD50 [14]
1 | C[C@@H](NC(=O)[C@@H](N)Cc1ccccc1)P(=O)(O)O | 2 µg/mL (≈ 7.35 µM) | 32 µg/mL (≈ 118 µM) | 2 µg/mL (≈ 7.35 µM) | 4 µg/mL (≈ 14.7 µM) | 4 µg/mL (≈ 14.7 µM) | 32 µg/mL (≈ 118 µM) | 0.5 µg/mL (≈ 1.84 µM) | 1 µg/mL (≈ 3.67 µM) | – | – | – | – | – | –
2 | C[C@@H](NC(=O)[C@@H](N)CC[S+](C)[O-])P(=O)(O)O (stereo not given in full) | 4 µg/mL (≈ 14.7 µM) | 16 µg/mL (≈ 58.8 µM) | 32 µg/mL (≈ 118 µM) | 32 µg/mL (≈ 118 µM) | 8 µg/mL (≈ 29.4 µM) | > 128 µg/mL | 4 µg/mL (≈ 14.7 µM) | 4 µg/mL (≈ 14.7 µM) | – | – | – | – | – | –
3 | CCC[C@H](NC(=O)CNC)C(=O)N[C@@H](CCC)C(=O)N[C@H](C)P(=O)(O)O | – | – | – | – | – | – | – | – | 1.1 relative molar activity | 16 µg/mL (≈ 40.6 µM) | 0.04 µg/mL (≈ 0.101 µM) | 0.12 µg/mL (≈ 0.304 µM) | 0.015 µg/mL (≈ 0.038 µM) | 1.9 relative molar activity
4 | C[C@@H](NC(=O)[C@@H](N)CF)P(=O)(O)O | 32 µg/mL (≈ 149 µM) | 8 µg/mL (≈ 37.4 µM) | 32 µg/mL (≈ 149 µM) | – | 16 µg/mL (≈ 74.7 µM) | 32 µg/mL (≈ 149 µM) | 0.25 µg/mL (≈ 1.17 µM) | 4 µg/mL (≈ 18.7 µM) | – | – | – | – | – | –
5 | C[C@@H](NC(=O)[C@@H](N)CCC/N=C(\N)N[N+](=O)[O-])P(=O)(O)O | 2 µg/mL (≈ 6.13 µM) | – | 8 µg/mL (≈ 24.5 µM) | 4 µg/mL (≈ 12.3 µM) | 32 µg/mL (≈ 98.1 µM) | 64 µg/mL (≈ 196 µM) | 0.5 µg/mL (≈ 1.53 µM) | 2 µg/mL (≈ 6.13 µM) | – | – | – | – | – | –
6 | CSCC[C@H](N)C(=O)N[C@H](C)P(=O)(O)O | 1 µg/mL (≈ 3.9 µM) | 16 µg/mL (≈ 62.4 µM) | 1 µg/mL (≈ 3.9 µM) | 2 µg/mL (≈ 7.8 µM) | 1 µg/mL (≈ 3.9 µM) | 8 µg/mL (≈ 31.2 µM) | 0.25 µg/mL (≈ 0.976 µM) | 0.12 µg/mL (≈ 0.468 µM) | – | – | – | – | – | –
7 | C[C@@H](NC(=O)[C@@H](N)CCCN=C(N)N)P(=O)(O)O | 16 µg/mL (≈ 56.9 µM) | 128 µg/mL (≈ 455 µM) | 1 µg/mL (≈ 3.56 µM) | 2 µg/mL (≈ 7.11 µM) | 16 µg/mL (≈ 56.9 µM) | 32 µg/mL (≈ 114 µM) | 0.25 µg/mL (≈ 0.889 µM) | < 0.12 µg/mL | 7.7 relative molar activity | 16 µg/mL (≈ 56.9 µM) | 0.25 µg/mL (≈ 0.889 µM) | 16 µg/mL (≈ 56.9 µM) | 128 µg/mL (≈ 455 µM) | 8.3 relative molar activity
8 | CCCSC[C@H](N)C(=O)N[C@H](C)P(=O)(O)O | 2 µg/mL (≈ 7.4 µM) | 64 µg/mL (≈ 237 µM) | 0.06 µg/mL (≈ 0.222 µM) | 0.5 µg/mL (≈ 1.85 µM) | 8 µg/mL (≈ 29.6 µM) | 0.25 µg/mL (≈ 0.925 µM) | 0.06 µg/mL (≈ 0.222 µM) | 0.03 µg/mL (≈ 0.111 µM) | – | – | – | – | – | –
9 | C[C@H](N)C(=O)N[C@@H](C)C(=O)N[C@H](C)P(=O)(O)O | – | – | – | – | – | – | – | – | – | 4 µg/mL (≈ 15 µM) | 0.5 µg/mL (≈ 1.87 µM) | 0.06 µg/mL (≈ 0.225 µM) | 0.06 µg/mL (≈ 0.225 µM) | –
10 | CCC[C@H](NC(=O)[C@H](CC(C)C)NC)C(=O)N[C@@H](CCC)C(=O)N[C@H](C)P(=O)(O)O | – | – | – | – | – | – | – | – | – | 32 µg/mL (≈ 71 µM) | 2 µg/mL (≈ 4.44 µM) | 0.25 µg/mL (≈ 0.555 µM) | 0.25 µg/mL (≈ 0.555 µM) | –
11 | C[C@H](N)C(=O)N[C@@H](C)C(=O)N[C@@H](C)C(=O)N[C@H](C)P(=O)(O)O | – | – | – | – | – | – | – | – | – | 32 µg/mL (≈ 94.6 µM) | 0.12 µg/mL (≈ 0.355 µM) | 0.25 µg/mL (≈ 0.739 µM) | 0.06 µg/mL (≈ 0.177 µM) | –
12 | CCC[C@H](NC(=O)[C@H](CCC)NC(=O)[C@@H](NC)C(C)C)C(=O)N[C@H](C)P(=O)(O)O | – | – | – | – | – | – | – | – | – | > 128 µg/mL | 16 µg/mL (≈ 36.7 µM) | 8 µg/mL (≈ 18.3 µM) | 0.25 µg/mL (≈ 0.573 µM) | –
13 | CCC[C@H](NC)C(=O)N[C@@H](CCC)C(=O)N[C@@H](CCC)C(=O)N[C@H](C)P(=O)(O)O | – | – | – | – | – | – | – | – | – | 8 µg/mL (≈ 18.3 µM) | 0.5 µg/mL (≈ 1.15 µM) | 0.06 µg/mL (≈ 0.137 µM) | 0.25 µg/mL (≈ 0.573 µM) | –
14 | C[C@@H](NC(=O)[C@@H](N)CCS(C)(=O)=O)P(=O)(O)O | 4 µg/mL (≈ 13.9 µM) | 32 µg/mL (≈ 111 µM) | > 128 µg/mL | > 128 µg/mL | 32 µg/mL (≈ 111 µM) | > 128 µg/mL | 16 µg/mL (≈ 55.5 µM) | 32 µg/mL (≈ 111 µM) | – | – | – | – | – | –
15 | C[C@@H](NC(=O)[C@@H](N)Cc1cccs1)P(=O)(O)O | 2 µg/mL (≈ 7.19 µM) | 32 µg/mL (≈ 115 µM) | 1 µg/mL (≈ 3.59 µM) | 4 µg/mL (≈ 14.4 µM) | 32 µg/mL (≈ 115 µM) | 4 µg/mL (≈ 14.4 µM) | 0.5 µg/mL (≈ 1.8 µM) | 0.25 µg/mL (≈ 0.898 µM) | – | – | – | – | – | –
16 | C[C@@H](NC(=O)[C@@H](N)CCCCN=C(N)N)P(=O)(O)O | 2 µg/mL (≈ 6.77 µM) | 64 µg/mL (≈ 217 µM) | 2 µg/mL (≈ 6.77 µM) | 2 µg/mL (≈ 6.77 µM) | 128 µg/mL (≈ 433 µM) | 2 µg/mL (≈ 6.77 µM) | 0.25 µg/mL (≈ 0.847 µM) | 0.12 µg/mL (≈ 0.406 µM) | – | – | – | – | – | –
17 | CSC[C@H](N)C(=O)N[C@H](C)P(=O)(O)O | 2 µg/mL (≈ 8.26 µM) | 4 µg/mL (≈ 16.5 µM) | 0.03 µg/mL (≈ 0.124 µM) | 0.5 µg/mL (≈ 2.06 µM) | 16 µg/mL (≈ 66.1 µM) | 0.25 µg/mL (≈ 1.03 µM) | 0.03 µg/mL (≈ 0.124 µM) | 0.03 µg/mL (≈ 0.124 µM) | – | – | – | – | – | –
18 | CCC[C@H](N)C(=O)N[C@H](C)P(=O)(O)O | 1 µg/mL (≈ 4.46 µM) | 4 µg/mL (≈ 17.8 µM) | 0.25 µg/mL (≈ 1.12 µM) | 0.5 µg/mL (≈ 2.23 µM) | 8 µg/mL (≈ 35.7 µM) | 0.25 µg/mL (≈ 1.12 µM) | 0.03 µg/mL (≈ 0.134 µM) | 0.015 µg/mL (≈ 0.0669 µM) | 1.1 relative molar activity | 8 µg/mL (≈ 35.7 µM) | 0.03 µg/mL (≈ 0.134 µM) | 1 µg/mL (≈ 4.46 µM) | 4 µg/mL (≈ 17.8 µM) | 8.8 relative molar activity
19 | CNCC(=O)N[C@@H](C)C(=O)N[C@@H](C)C(=O)N[C@H](C)P(=O)(O)O | – | – | – | – | – | – | – | – | 1.05 relative molar activity | > 128 µg/mL | 0.016 µg/mL (≈ 0.0473 µM) | 0.06 µg/mL (≈ 0.177 µM) | 0.03 µg/mL (≈ 0.0887 µM) | 8 relative molar activity
20 | C[C@@H](NC(=O)[C@@H](N)CS)P(=O)(O)O | > 128 µg/mL | > 128 µg/mL | > 128 µg/mL | > 128 µg/mL | > 128 µg/mL | > 128 µg/mL | 32 µg/mL (≈ 140 µM) | 16 µg/mL (≈ 70.1 µM) | – | – | – | – | – | –
21 | C[C@H](N)C(=O)N[C@@H](C)P(=O)(O)O [ALAFOSFALIN] | 2 µg/mL (≈ 10.2 µM) | 64 µg/mL (≈ 326 µM) | 1 µg/mL (≈ 5.1 µM) | 8 µg/mL (≈ 40.8 µM) | 32 µg/mL (≈ 163 µM) | 64 µg/mL (≈ 326 µM) | 1 µg/mL (≈ 5.1 µM) | 0.5 µg/mL (≈ 2.55 µM) | 1 relative molar activity | 4 µg/mL (≈ 20.4 µM) | 0.5 µg/mL (≈ 2.55 µM) | 2 µg/mL (≈ 10.2 µM) | 4 µg/mL (≈ 20.4 µM) | 1 relative molar activity

Reference: ChEMBL document CHEMBL1123207, “Synthesis and structure-activity relationships of antibacterial phosphonopeptides incorporating (1-aminoethyl)phosphonic acid and (aminomethyl)phosphonic acid” (1986)
